Reference: ChEMBL document CHEMBL2163287, “Nitro seco analogues of the duocarmycins containing sulfonate leaving groups as hypoxia-activated prodrugs for cancer therapy” (J Med Chem, 2012)
Active and inactive are the calls of the source. The rule behind the calls is not given here.

Experiments:
[1] = system: HT-29; experiment: Cytotoxicity against human HT-29 cells under hypoxic condition assessed as inhibition of cell proliferation after 4 hrs by SRB method; type: functional, cell-based; details: HT-29, 4 h
Procedure, shortened: (§1)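 Log-phase monolayers were exposed 4 h under 20% O₂ or anoxia (<20 ppm O₂), then stained with sulforhodamine B 5 days later. IC50, interpolated as the concentration reducing cell density to 50% of same-plate controls, is given as mean of 3−9 experiments. HCR = IC50(oxic)/IC50(hypoxic), taken as the mean of intraexperiment ratios from 3−6 experiments.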

[2] = system: HT-29; experiment: Cytotoxicity against human HT-29 cells under oxic condition assessed as inhibition of cell proliferation after 4 hrs by SRB method; type: functional, cell-based; details: HT-29, 4 h; procedure, shortened: as §1
[3] = system: HT-29; experiment: Ratio of IC50 for human HT-29 cells under oxic condition to IC50 for human HT-29 cells under hypoxic condition; type: functional; procedure, shortened: as §1
[4] = system: SiHa; experiment: Cytotoxicity against human SiHa cells under hypoxic condition assessed as inhibition of cell proliferation after 4 hrs; type: functional, cell-based
Procedure, shortened: (§2)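 Log-phase monolayers were exposed to drug for 4 h, aerobic (20% O2) for line 5 and anoxic (<20 ppm O2) for line 4. Cell density was read by sulforhodamine B staining 5 days later. IC50 was interpolated as the concentration reducing density to 50% of same-plate controls; mean ± SEM of 3–9 experiments.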

[5] = system: SiHa; experiment: Cytotoxicity against human SiHa cells under oxic condition assessed as inhibition of cell proliferation after 4 hrs; type: functional, cell-based; procedure, shortened: as §2
[6] = system: SiHa; experiment: Antitumor activity against human SiHa cells xenografted in immunocompromized gamma irradiated mouse assessed as log cell kill at 42 umol/kg, iv tumor excised post 18 hrs followed by culturing for 14 days under hypoxic condition; type: functional
Procedure, shortened: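 Male immunocompromised mice bearing subcutaneous tumours (10^7 cultured cells), randomized at 8–10 mm mean diameter. Compound in PBS with 4 equiv sodium bicarbonate given iv (tail vein), alone or 5 min after 15 Gy whole-body cobalt-60 γ-irradiation, which sterilizes oxygenated cells. Tumours excised 18 h after dosing and plated for clonogens for 14 days. n = 3 (vehicle or compound alone) or 5 (irradiated groups).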

[7] = system: SiHa; experiment: Antitumor activity against human SiHa cells xenografted in immunocompromized gamma irradiated mouse assessed as number of colony forming cells per gram of tumor tissue at 42 umol/kg, iv tumor excised post 18 hrs followed by culturing for 14 days; type: functional
Procedure, shortened: (§3)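 SiHa tumours grown subcutaneously in male mice from 10⁷ cultured cells; randomized at 8−10 mm mean diameter. Compound in phosphate-buffered saline with 4 equiv sodium bicarbonate, given via tail vein at the stated dose, alone or 5 min after 15 Gy whole-body cobalt-60 γ irradiation. Tumours excised 18 h after dosing, cells cultured 14 days for clonogens. Groups of 3 (drug alone) or 5 (radiation + drug).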

[8] = system: NCI-H460; experiment: Toxicity in human H460 cells xenografted immunocompromized mouse at 75 umol/kg, iv; details: in vivo
[9] = system: SiHa; experiment: Antitumor activity against human SiHa cells xenografted in immunocompromized mouse assessed as number of colony forming cells per gram of tumor tissue at 42 umol/kg, iv tumor excised post 18 hrs followed by culturing for 14 days; type: functional; procedure, shortened: as §3
[10] = system: SiHa; experiment: Cytotoxicity against human SiHa cells under hypoxic condition assessed as after 4 hrs by clonogenic assay; type: functional, cell-based
Procedure, shortened: (§4)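 Cells were exposed to drug in duplicate for 4 h at 37 °C, either aerobic (95% air, 5% CO₂) or in an anaerobic chamber (<0.001% O₂). Medium was αMEM + 10% FCS with added glucose (final 17 mmol/L) and 200 μmol/L 2′-deoxycytidine. Cells were then trypsinized and plated; colonies >50 cells were counted after 14 days (methylene blue). C10 = concentration giving 10% survival vs controls; HCR = C10(oxic)/C10(hypoxic).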

[11] = system: SiHa; experiment: Cytotoxicity against human SiHa cells under oxic condition after 4 hrs by clonogenic assay; type: functional, cell-based; procedure, shortened: as §4

SMILES	IC50 [1] [nM]	IC50 [2] [nM]	Ratio IC50 [3]	IC50 [4] [nM]	IC50 [5] [nM]	LCK [6]	log10cfu [7]	Activity [8]	log10cfu [9]	Activity [10]	Activity [11]
COc1ccc(/C=C/C(=O)N2CC(COS(=O)(=O)Cc3ccccc3)c3c2cc([N+](=O)[O-])c2cc(S(=O)(=O)NCCO)ccc32)cc1 (stereo not given)	950	47000	50	370	7300						
CN(C)CCOc1ccc2[nH]c(C(=O)N3CC(COS(=O)(=O)Cc4ccccc4)c4c3cc([N+](=O)[O-])c3cc(S(N)(=O)=O)ccc43)cc2c1 (stereo not given)	90	1600	18	45	370						
CN(C)CCOc1ccc2[nH]c(C(=O)N3CC(COS(=O)(=O)Cc4ccccc4)c4c3cc([N+](=O)[O-])c3cc(C(N)=O)ccc43)cc2c1 (stereo not given)	38	2200	58	120	530						
COc1ccc(/C=C/C(=O)N2CC(COS(C)(=O)=O)c3c2cc([N+](=O)[O-])c2cc(S(=O)(=O)NCCO)ccc32)cc1 (stereo not given)	4100	26000	31	320	11000						
COc1cc2cc(C(=O)N3CC(CCl)c4c3cc([N+](=O)[O-])c3cc(S(=O)(=O)NCCOP(=O)(O)O)ccc43)[nH]c2c(OC)c1OC (stereo not given)						0.54					
CN(C)CCOc1ccc2[nH]c(C(=O)N3CC(COS(=O)(=O)Cc4ccccc4)c4c3cc([N+](=O)[O-])c3cc(C(=O)NCCOP(=O)(O)O)ccc43)cc2c1 (stereo not given)						0.98	4.42	Non-toxic	6.92		
CN(C)CCOc1ccc2[nH]c(C(=O)N3CC(COS(C)(=O)=O)c4c3cc([N+](=O)[O-])c3cc(S(=O)(=O)NCCO)ccc43)cc2c1 (stereo not given)	2200	13000	7.4	380	4100						
COc1cc2cc(C(=O)N3CC(COS(=O)(=O)Cc4ccccc4)c4c3cc([N+](=O)[O-])c3cc(C(=O)NCCO)ccc43)[nH]c2c(OC)c1OC (stereo not given)	610	15000	13	160	900						
COc1ccc(/C=C/C(=O)N2CC(COS(=O)(=O)Cc3ccccc3)c3c2cc([N+](=O)[O-])c2cc(C#N)ccc32)cc1O (stereo not given)	620	3400	5.4	19	570					Active	Active
O=C(c1cc2cc(OCCN3CCOCC3)ccc2[nH]1)N1CC(COS(=O)(=O)Cc2ccccc2)c2c1cc([N+](=O)[O-])c1cc(S(=O)(=O)NCCOP(=O)(O)O)ccc21 (stereo not given)						0.34	4.76		7.08		
CN(C)CCOc1ccc2[nH]c(C(=O)N3CC(COS(=O)(=O)Cc4ccccc4)c4c3cc([N+](=O)[O-])c3cc(S(=O)(=O)NCCO)ccc43)cc2c1 (stereo not given)	3900	38000	9.7	55	4500						
COc1cc2cc(C(=O)N3CC(COS(=O)(=O)Cc4ccccc4)c4c3cc([N+](=O)[O-])c3cc(C#N)ccc43)[nH]c2c(OC)c1OC (stereo not given)	43	2600	94	26	650						
COc1cc2cc(C(=O)N3CC(COS(=O)(=O)Cc4ccccc4)c4c3cc([N+](=O)[O-])c3cc(C(=O)NCCOP(=O)(O)O)ccc43)[nH]c2c(OC)c1OC (stereo not given)						1.78	3.62	Non-toxic	6.71		
O=C(c1cc2cc(OCCN3CCOCC3)ccc2[nH]1)N1CC(COS(=O)(=O)Cc2ccccc2)c2c1cc([N+](=O)[O-])c1cc(S(=O)(=O)NCCO)ccc21 (stereo not given)	> 20000	50000	<2.5	39	23000						
COc1cc2cc(C(=O)N3CC(COS(C)(=O)=O)c4c3cc([N+](=O)[O-])c3cc(S(=O)(=O)NCCO)ccc43)[nH]c2c(OC)c1OC (stereo not given)	14000	14000	8.6	2100	6300						
COc1cc2cc(C(=O)N3CC(COS(=O)(=O)Cc4ccccc4)c4c3cc([N+](=O)[O-])c3cc(S(=O)(=O)NCCOP(=O)(O)O)ccc43)[nH]c2c(OC)c1OC (stereo not given)						2.71	2.39		6.53		
CN(C)CCOc1ccc2[nH]c(C(=O)N3CC(COS(C)(=O)=O)c4c3cc([N+](=O)[O-])c3cc(S(=O)(=O)NCCOP(=O)(O)O)ccc43)cc2c1 (stereo not given)						0.33	4.65	Non-toxic	7.18		
NC(=O)c1ccc2c3c(cc([N+](=O)[O-])c2c1)N(C(=O)c1cc2cc(OCCOP(=O)(O)O)ccc2[nH]1)CC3COS(=O)(=O)Cc1ccccc1 (stereo not given)						0.37	5.09	Non-toxic	6.91		
CN(C)CCOc1ccc2[nH]c(C(=O)N3CC(COS(=O)(=O)Cc4ccccc4)c4c3cc([N+](=O)[O-])c3cc(S(=O)(=O)NCCOP(=O)(O)O)ccc43)cc2c1 (stereo not given)						0.18	4.92		6.92		
COc1cc2cc(C(=O)N3CC(COS(=O)(=O)Cc4ccccc4)c4c3cc([N+](=O)[O-])c3cc(S(=O)(=O)NCCO)ccc43)[nH]c2c(OC)c1OC (stereo not given)	360	8400	23	110	940						
COc1ccc(/C=C/C(=O)N2CC(COS(=O)(=O)Cc3ccccc3)c3c2cc([N+](=O)[O-])c2cc(C(N)=O)ccc32)cc1O (stereo not given)	430	4600	21	96	2100					Active	Active
N#Cc1ccc2c3c(cc([N+](=O)[O-])c2c1)N(C(=O)c1cc2cc(OCCO)ccc2[nH]1)CC3COS(=O)(=O)Cc1ccccc1 (stereo not given)	490	2500	5.2	35	710						
CN(C)CCOc1ccc2[nH]c(C(=O)N3CC(CCl)c4c3cc([N+](=O)[O-])c3cc(C(=O)NCCO)ccc43)cc2c1 (stereo not given)	110	12000	485	240	4200						
COc1cc2cc(C(=O)N3CC(CCl)c4c3cc([N+](=O)[O-])c3cc(C(=O)NCCO)ccc43)[nH]c2c(OC)c1OC (stereo not given)	3200	5700	1.7								
CN(C)CCOc1ccc2[nH]c(C(=O)N3CC(COS(=O)(=O)Cc4ccccc4)c4c3cc([N+](=O)[O-])c3cc(C(=O)NCCO)ccc43)cc2c1 (stereo not given)	570	4300	12	210	2300					Active	Active
CN(C)CCOc1ccc2[nH]c(C(=O)N3CC(CCl)c4c3cc([N+](=O)[O-])c3cc(C(=O)NCCOP(=O)(O)O)ccc43)cc2c1 (stereo not given)						2.21	3.11		6.56		
COc1ccc(/C=C/C(=O)N2CC(COS(=O)(=O)Cc3ccccc3)c3c2cc([N+](=O)[O-])c2cc(S(=O)(=O)NCCOP(=O)(O)O)ccc32)cc1 (stereo not given)						0.78	4.32		6.74		
COc1ccc(/C=C/C(=O)N2CC(COS(C)(=O)=O)c3c2cc([N+](=O)[O-])c2cc(S(=O)(=O)NCCOP(=O)(O)O)ccc32)cc1 (stereo not given)						0.71	4.75	Non-toxic	7.09		
